≈ marks a conversion by molar mass, not a printed value.

Type in all cases: functional
Details in all cases: variant bovis BCG

Test [1] deals with Mycobacterium tuberculosis. Nature of the test: Antimycobacterial activity against Mycobacterium bovis BCG at 100 ug/mL by microplate Alamar blue assay. Put shortly: (§1)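 MABA with M. bovis BCG, M. tuberculosis H37Ra or M. avium ATCC 25291. DMSO stocks (10 mg/mL) diluted in 7H9GC; final inoculum 2.5 × 10⁵ CFU/mL. Incubated 6 days, then alamar blue plus Tween 80 added and read by fluorescence after about 24 h. […]. Tested in triplicate at 100, 50, 10 and 1 µg/mL; two experiments, mean reported.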
A general note: The colour change of resazurin is a common sign of viable cells or microbes.

Test [2] deals with Mycobacterium tuberculosis. The test is described as follows: Antimycobacterial activity against Mycobacterium bovis BCG at 10 ug/mL by microplate Alamar blue assay. In outline:
as §1

The subject of test [3] is Mycobacterium tuberculosis. The test is described as follows: Antimycobacterial activity against Mycobacterium bovis BCG by microplate Alamar blue assay. In outline: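 Same alamar blue microplate setup (7H9GC, 2.5 × 10⁵ CFU/mL, 6 days, then dye read after about 24 h), using 2-fold compound dilutions. MIC90 is the lowest concentration giving about 90% inhibition relative to bacteria-only wells after background subtraction. Visual MIC is the lowest concentration preventing the blue-to-pink change.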

Test [4] deals with Mycobacterium tuberculosis. Nature of the test: Antimycobacterial activity against Mycobacterium bovis BCG at 50 ug/mL by microplate Alamar blue assay. Put shortly: as §1
Test [5] has as its system Mycobacterium tuberculosis. Nature of the test: Antimycobacterial activity against Mycobacterium bovis BCG at 1ug/mL by microplate Alamar blue assay. In outline:
as §1

In test [1], `O=c1[nH]c(=O)n([C@@H]2O[C@H](CO)[C@@H](O)[C@@H]2O)cc1C(O)C(Br)Br` (some centres not stated) showed an inhibition at 100 µg/mL of 0%.

`O=c1[nH]c(=O)n([C@@H]2O[C@H](CO)[C@@H](O)[C@@H]2O)cc1Br` came in with an inhibition at 100 µg/mL in test [1] of 0%.

`Cc1cn([C@@H]2O[C@H](CO)[C@@H](O)[C@@H]2O)c(=O)[nH]c1=S`: in test [1], the inhibition at 100 µg/mL amounted to 0%.

Compound `CCCCCCCCCCC#Cc1cn([C@@H]2O[C@H](CO)[C@@H](O)[C@H]2F)c(=O)[nH]c1=O` displayed an inhibition at 10 µg/mL in test [2] of 100%. Further, the inhibition at 100 µg/mL in test [1] was 100%. Besides, the MIC90 in test [3] was 1 µg/mL (≈ 2.44 µM). This compound showed an inhibition at 50 µg/mL in test [4] of 100%. In test [5], this compound displayed an inhibition at 1 µg/mL of 70%.

Turning to `CCCCCCCCCCCC#Cc1cn([C@@H]2O[C@H](CO)[C@@H](O)[C@H]2F)c(=O)[nH]c1=O`, the inhibition at 10 µg/mL in test [2] was determined as 100%. For the same compound, in test [1], testing at 100 µg/mL gave an inhibition of 100%. The same compound showed an MIC90 in test [3] of 1 µg/mL (≈ 2.36 µM). Also, in test [4], at 50 µg/mL the inhibition was 100%. Moreover, in test [5], the inhibition at 1 µg/mL turned out to be 90%.

In test [2], `CCCCCCCCCCCCC#Cc1cn([C@@H]2O[C@H](CO)[C@@H](O)[C@@H]2O)c(=O)[nH]c1=O` had an inhibition at 10 µg/mL of 50%. Moreover, the inhibition at 100 µg/mL in test [1] worked out at 100%. The compound also registered an MIC90 in test [3] of 10 µg/mL (≈ 22.9 µM). In test [4], this compound returned an inhibition at 50 µg/mL of 100%.

The compound `CCCCCCCCCCCCC#Cc1cn([C@@H]2O[C@H](CO)[C@@H](O)[C@H]2F)c(=O)[nH]c1=O` gave an inhibition at 10 µg/mL in test [2] of 50%. The same compound showed an inhibition at 100 µg/mL in test [1] of 100%. The same compound yielded an MIC90 in test [3] of 10 µg/mL (≈ 22.8 µM). Besides, in test [4], the inhibition at 50 µg/mL amounted to 100%.

The compound `CCCc1ccc(C#Cc2cn([C@@H]3O[C@H](CO)[C@@H](O)[C@@H]3O)c(=O)[nH]c2=O)cc1` displayed an inhibition at 100 µg/mL in test [1] of 100%. Further, in test [3], the MIC90 was found to be 100 µg/mL (≈ 259 µM). Besides, the inhibition at 50 µg/mL in test [4] was 50%.

With `CCOC(=O)/C=C/c1cn([C@@H]2O[C@H](CO)[C@@H](O)[C@H]2F)c(=O)[nH]c1=O`, testing at 100 µg/mL in test [1] gave an inhibition of 0%.

In test [1], `CCOC(=O)C(Cl)C(O)c1cn([C@@H]2O[C@H](CO)[C@@H](O)[C@H]2F)c(=O)[nH]c1=O` (some centres not stated) showed an inhibition at 100 µg/mL of 0%.

As to `CCOC(=O)C(Br)C(O)c1cn([C@@H]2O[C@H](CO)[C@@H](O)[C@H]2F)c(=O)[nH]c1=O` (some centres not stated), 100 µg/mL produced 0% inhibition in test [1].

`O=c1[nH]c(=O)n([C@@H]2O[C@H](CO)[C@@H](O)[C@H]2F)cc1Br` gave an inhibition at 100 µg/mL in test [1] of 0%.

In test [1], `O=C(O)/C=C/c1cn([C@@H]2O[C@H](CO)[C@@H](O)[C@@H]2O)c(=O)[nH]c1=O` showed an inhibition at 100 µg/mL of 0%.

The compound `COC(CI)c1cn([C@@H]2O[C@H](CO)[C@@H](O)[C@@H]2O)c(=O)[nH]c1=O` (some centres not stated) registered an inhibition at 100 µg/mL in test [1] of 0%.

For the compound `CCCCCC#Cc1cn([C@@H]2O[C@H](CO)[C@@H](O)[C@@H]2O)c(=O)[nH]c1=O`, in test [1], the inhibition at 100 µg/mL came out at 25%.

With `CCCCCCCCC#Cc1cn([C@@H]2O[C@H](CO)[C@@H](O)[C@@H]2O)c(=O)[nH]c1=O`, in test [2], the inhibition at 10 µg/mL was 30%. The compound also came in with an inhibition at 100 µg/mL in test [1] of 100%. The MIC90 in test [3] is 100 µg/mL (≈ 263 µM). Also, the inhibition at 50 µg/mL in test [4] is 50%.

`CCCCCCCCCCC#Cc1cn([C@@H]2O[C@H](CO)[C@@H](O)[C@@H]2O)c(=O)[nH]c1=O` had an inhibition at 10 µg/mL in test [2] of 100%. This compound also displayed an inhibition at 100 µg/mL in test [1] of 100%. For the same compound, the MIC90 in test [3] amounted to 1 µg/mL (≈ 2.45 µM). The inhibition at 50 µg/mL in test [4] came out at 100%. The inhibition at 1 µg/mL in test [5] was 75%.

In test [2], `CCCCCCCCCCCC#Cc1cn([C@@H]2O[C@H](CO)[C@@H](O)[C@@H]2O)c(=O)[nH]c1=O` had an inhibition at 10 µg/mL of 50%. This compound also came in with an inhibition at 100 µg/mL in test [1] of 100%. The MIC90 in test [3] was found to be 10 µg/mL (≈ 23.7 µM). Besides, the inhibition at 50 µg/mL in test [4] came out at 100%.

The compound `O=c1[nH]c(=O)n([C@@H]2O[C@H](CO)[C@@H](O)[C@H]2F)cc1Cl` gave an inhibition at 100 µg/mL in test [1] of 50%. This compound had an inhibition at 50 µg/mL in test [4] of 50%.

With `Cc1cn([C@@H]2O[C@H](CO)[C@@H](O)[C@H]2F)c(=O)[nH]c1=S`, in test [1], the inhibition at 100 µg/mL came out at 25%.

`O=c1[nH]c(=O)n([C@@H]2O[C@H](CO)[C@@H](O)[C@@H]2O)cc1C(O)C(Cl)Cl` (some centres not stated) displayed an inhibition at 100 µg/mL in test [1] of 0%.

`O=c1[nH]c(=O)n([C@@H]2O[C@H](CO)[C@@H](O)[C@@H]2O)cc1C(O)CI` (some centres not stated) registered an inhibition at 100 µg/mL in test [1] of 0%.

For `O=C(O)C(I)C(O)c1cn([C@@H]2O[C@H](CO)[C@@H](O)[C@H]2F)c(=O)[nH]c1=O` (some centres not stated), testing at 100 µg/mL in test [1] gave an inhibition of 0%.

`O=c1[nH]c(=O)n([C@@H]2O[C@H](CO)[C@@H](O)[C@@H]2O)cc1Cl`: in test [1], the inhibition at 100 µg/mL came to 0%.

In the case of `O=c1[nH]c(=S)ccn1[C@@H]1O[C@H](CO)[C@@H](O)[C@@H]1O`, 100 µg/mL produced 0% inhibition in test [1].

On to `CCCCCC#Cc1cn([C@@H]2O[C@H](CO)[C@@H](O)[C@H]2F)c(=O)[nH]c1=O`, for which, in test [1], testing at 100 µg/mL gave an inhibition of 50%.

For the compound `O=c1[nH]c(=S)ccn1[C@@H]1O[C@H](CO)[C@@H](O)[C@H]1F`, in test [1], at 100 µg/mL the inhibition was 25%.

Compound `CCOC(=O)/C=C/c1cn([C@@H]2O[C@H](CO)[C@@H](O)[C@@H]2O)c(=O)[nH]c1=O` registered an inhibition at 100 µg/mL in test [1] of 0%.

Turning to `CCCCCCCCC#Cc1cn([C@@H]2O[C@H](CO)[C@@H](O)[C@H]2F)c(=O)[nH]c1=O`, the inhibition at 10 µg/mL in test [2] was 50%. Further, the inhibition at 100 µg/mL in test [1] came out at 100%. Besides, the MIC90 in test [3] turned out to be 50 µg/mL (≈ 131 µM). Also, the inhibition at 50 µg/mL in test [4] was 75%. This compound returned an inhibition at 1 µg/mL in test [5] of 30%.

Compound `O=C(O)/C=C/c1cn([C@@H]2O[C@H](CO)[C@@H](O)[C@H]2F)c(=O)[nH]c1=O` displayed an inhibition at 100 µg/mL in test [1] of 0%.

With `CO[C@H]1/C=C/O[C@@]2(C)Oc3c(C)c(O)c4c(O)c(c(/C=N/N5CCN(C)CC5)c(O)c4c3C2=O)NC(=O)/C(C)=C\C=C\[C@H](C)[C@H](O)[C@@H](C)[C@@H](O)[C@@H](C)[C@H](OC(C)=O)[C@@H]1C` [RIFAMPIN], in test [3], the MIC90 was 0.5 µg/mL (≈ 0.608 µM).

The inhibition is the drop in the measured response relative to a control, in per cent. A high value points to a response far below the control. What is called MIC90 is an inhibitory concentration at the 90% level, which refers to growth in some studies and to a panel of isolates in others.

Values taken from ChEMBL document CHEMBL1146217, “Growth inhibition of Mycobacterium bovis, Mycobacterium tuberculosis and Mycobacterium avium in vitro: effect of 1-beta-D-2'-arabinofuranosyl and 1-(2'-deoxy-2'-fluoro-beta-D-2'-ribofuranosyl) pyrimidine nucleoside analogs” (J Med Chem, 2007).
